ChEMBL document CHEMBL2069294, “Synthesis and evaluation of hybrid drugs for a potential HIV/AIDS-malaria combination therapy” (Bioorg Med Chem, 2012)
Calls of active or inactive are those of the source. No cut-off for these calls is given here.

What was measured:
[1] = test system: Human immunodeficiency virus 1; test: Antiviral activity against VSV-G pseudotyped HIV1 lentiviral particles infected in human HeLa cells incubated for 48 hrs by spectrofluorometry; assay type: functional, organism-based
[2] = test system: Plasmodium falciparum; test: Antiplasmodial activity against Plasmodium falciparum 3D7 ring stage cells assessed as reduction parasitemia by Malstat assay; assay type: functional, organism-based
[3] = test system: Plasmodium falciparum; test: Antiplasmodial activity against drug resistant Plasmodium falciparum Dd2 ring stage cells assessed as reduction parasitemia by Malstat assay; assay type: functional, organism-based
[4] = Selectivity index, ratio of CC50 for human HeLa cells to IC50 for Plasmodium falciparum Dd2 ring stage cells; assay type: functional
How it was run: (§1)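 Ratio of HeLa MTT CC50 to Malstat IC50 against the stated P. falciparum strain (ring-stage, triplicate, 1% parasitemia).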

[5] = Selectivity index, ratio of CC50 for human HeLa cells to IC50 for VSV-G pseudotyped HIV1 lentiviral particles; assay type: functional
How it was run: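 Ratio of HeLa MTT CC50 to IC50 in the 48 h VSV-G-pseudotyped HIV-1 reporter assay in HeLa cells.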

[6] = Selectivity index, ratio of CC50 for human HeLa cells to IC50 for Plasmodium falciparum 3D7 ring stage cells; assay type: functional; how it was run: as §1
[7] = test system: HeLa; test: Cytotoxicity against human HeLa cells by MTT assay; assay type: cell-based
How it was run: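 MTT reduction assay on HeLa cells (DMEM, 10% heat-inactivated FCS) with serial dilutions; CC50 taken as concentration giving 50% growth inhibition, ± SEM.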

[8] = test system: Human immunodeficiency virus 1; test: Antiviral activity against HIV1 NL43 infected din human MT4 cells pre-incubated in presence of compound for 48 hrs followed by TZM cells infection with compound treated virus supernatant by X-gal staining based microscopy; assay type: functional, organism-based; settings: Human immunodeficiency virus 1, NL43, TZM
How it was run: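 MT4 co-culture with NL43 HIV-1 preincubated 4 h at 37 °C, then compounds in DMSO added at six concentrations for 48 h; cell-free supernatant used to infect TZM cells in triplicate; after 2 days cells fixed (acetone/ethanol), X-Gal stained 2–4 h, blue cells counted; uninfected and untreated-infected wells set as 100% and 0% activity.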

[9] = test system: Plasma; test: Drug metabolism in C57/BL6 mouse plasma assessed as azidothymidine level at 20 mg/kg, po dissolved in 10% DMSO; assay type: ADME, organism-based; set-up: dose 20 mg/kg, route oral; settings: in vivo
How it was run: (§2)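 Male C57/BL6 mice given 20 mg/kg by oral gavage (200 µl) in 10% DMSO (resuspended precipitate) or Pheroid vesicles; tail blood at 30–480 min (DMSO) or 10–420 min (Pheroid), plasma separated; parent, AZT and DHA quantified by LC–MS/MS after acetonitrile extraction with deoxythymidine internal standard, calibration in plasma.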

[10] = test system: Blood; test: Drug metabolism in C57/BL6 mouse blood assessed as dihydroartemisinin level at 20 mg/kg, po dissolved in Pheroid formulation; assay type: ADME, organism-based; set-up: dose 20 mg/kg, route oral; settings: in vivo; how it was run: as §2
[11] = test system: Blood; test: Drug metabolism in C57/BL6 mouse blood assessed as azidothymidine level at 20 mg/kg, po dissolved in Pheroid formulation; assay type: ADME, organism-based; set-up: dose 20 mg/kg, route oral; settings: in vivo; how it was run: as §2
[12] = test system: Blood; test: Drug metabolism in C57/BL6 mouse blood assessed as dihydroartemisinin level at 20 mg/kg, po dissolved in 10% DMSO; assay type: ADME, organism-based; set-up: dose 20 mg/kg, route oral; settings: in vivo; how it was run: as §2
[13] = test system: Plasma; test: Drug metabolism in C57/BL6 mouse plasma assessed as dihydroartemisinin level at 20 mg/kg, po dissolved in Pheroid formulation; assay type: ADME, organism-based; set-up: dose 20 mg/kg, route oral; settings: in vivo; how it was run: as §2
[14] = test system: Mus musculus; test: Toxicity in Plasmodium […] N infected in C57/BL6 mouse assessed as parasitemia at 20 mg/kg, po dosed 30 mins post parasite infection and same dose repeated on days 1, 2 and 3 post infection measured on parasitemia day 2 to 7; assay type: organism-based; set-up: dose 20 mg/kg, route oral; settings: in vivo, 0.5 h
How it was run: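 Infected mice dosed orally at 20 mg/kg on days 0–3 (first dose 30 min after intraperitoneal infection); death of treated infected mice before day 6 counted as toxic death; parasitemia followed on Giemsa smears to day 7.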

[15] = Prodrug release in buffer assessed as dihydroartemisinin level; assay type: physicochemical
[16] = Cmax in C57/BL6 mouse plasma at 20 mg/kg, po dissolved in Pheroid formulation; assay type: ADME, organism-based; set-up: dose 20 mg/kg, route oral; how it was run: as §2
[17] = Drug metabolism in C57/BL6 mouse liver microsomes measured after 15 mins; assay type: ADME, Microsome; settings: read-out: Drug metabolism
How it was run: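 Compound at 1 µM final incubated at 37 °C with mouse liver microsomes (0.2 mg/ml protein) in phosphate buffer pH 7.4; started with 1 mM NADPH; aliquots at 0, 15, 30, 45 min quenched in cold acetonitrile; parent remaining (% of time zero) and released AZT/DHA measured by LC–MS/MS.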

[18] = test system: Blood; test: Drug metabolism in C57/BL6 mouse blood assessed as azidothymidine level at 20 mg/kg, po dissolved in 10% DMSO; assay type: ADME, organism-based; set-up: dose 20 mg/kg, route oral; settings: in vivo; how it was run: as §2
[19] = test system: Plasmodium falciparum; test: Antiplasmodial activity against Plasmodium falciparum NF54 assessed as reduction in stage IV and V gametocyte formation at IC50 level incubated for 48 hrs measured 7 days post compound wash by Giemsa staining; assay type: functional, organism-based
[20] = test system: Plasma; test: Drug metabolism in C57/BL6 mouse plasma assessed as azidothymidine level at 20 mg/kg, po dissolved in Pheroid formulation; assay type: ADME, organism-based; set-up: dose 20 mg/kg, route oral; settings: in vivo; how it was run: as §2
[21] = Prodrug release in buffer assessed as azidothymidine level; assay type: physicochemical
[22] = test system: Plasma; test: Drug metabolism in C57/BL6 mouse plasma assessed as dihydroartemisinin level at 20 mg/kg, po dissolved in 10% DMSO; assay type: ADME, organism-based; set-up: dose 20 mg/kg, route oral; settings: in vivo; how it was run: as §2
[23] = Human immunodeficiency virus 1, HeLa, 48 h, read-out: IC50
[24] = Plasmodium falciparum, 3D7, read-out: IC50

Structure (SMILES)	IC50 [1, 23]	IC50 [2, 24]	IC50 [3]	Ratio CC50/IC50 [4]	Ratio CC50/IC50 [5]	Ratio CC50/IC50 [6]	IC50 [7]	IC50 ([1]; hela)	further results
Cc1cn([C@H]2C[C@H](n3cc(CO[C@H]4O[C@@H]5O[C@@]6(C)CC[C@H]7[C@H](C)CC[C@@H]([C@H]4C)[C@@]57OO6)nn3)[C@@H](CO)O2)c(=O)[nH]c1=O	11100 nM	270 nM	100 nM	>1000	>9	>370.4	> 100000 nM	–	–
Cc1cn([C@H]2C[C@H](NC(=O)NCCNc3ccnc4cc(Cl)ccc34)[C@@H](CO[Si](c3ccccc3)(c3ccccc3)C(C)(C)C)O2)c(=O)[nH]c1=O	–	370 nM	340 nM	69.9	–	64.3	23800 nM	Not Active	–
Cc1cn([C@H]2C[C@H](NC(=O)C(=O)NCCCCCNc3ccnc4cc(Cl)ccc34)[C@@H](CO[Si](c3ccccc3)(c3ccccc3)C(C)(C)C)O2)c(=O)[nH]c1=O	900 nM	380 nM	80 nM	358.1	31.8	75.4	28600 nM	–	–
Cc1cn([C@H]2C[C@H](NC(=O)C(=O)NCCCCCNc3ccnc4cc(Cl)ccc34)[C@@H](CO)O2)c(=O)[nH]c1=O	–	1940 nM	10600 nM	>9.5	–	>51.5	> 100000 nM	Not Active	–
Cc1cn([C@H]2C[C@H](N=[N+]=[N-])[C@@H](CO[C@H]3O[C@@H]4O[C@@]5(C)CC[C@H]6[C@H](C)CC[C@@H]([C@H]3C)[C@@]46OO5)O2)c(=O)[nH]c1=O	2860 nM	30 nM	10 nM	>10000	>35	>3333.3	> 100000 nM	–	IC50 [8]: 486 nM; Drug metabolism [9]: Not Active; Drug metabolism [10]: Not Active; Drug metabolism [11]: Active; Drug metabolism [12]: Not Active; Drug metabolism [13]: Active; Activity [14]: Non-toxic; Drug metabolism [15]: Not Active; Cmax [16]: 40 ng/mL; metabolised at 0.25 h [17]: > 90%; Drug metabolism [18]: Active; inhibition [19]: Active; Drug metabolism [20]: Active; Drug metabolism [21]: Active; Drug metabolism [22]: Active
NCCNc1ccnc2cc(Cl)ccc12	–	30 nM	–	275.8	–	2114.7	63400 nM	Not Active	–
Cc1cn([C@H]2C[C@H](NC(=O)CC3CCC4(CC3)OOC3(OO4)C4CC5CC(C4)CC3C5)[C@@H](CO[Si](c3ccccc3)(c3ccccc3)C(C)(C)C)O2)c(=O)[nH]c1=O (stereo partly drawn)	–	270 nM	190 nM	>526.3	–	>370.4	> 100000 nM	Not Active	–
C[C@H]1[C@@H](O)O[C@@H]2O[C@@]3(C)CC[C@H]4[C@H](C)CC[C@@H]1[C@@]24OO3 [ARTENIMOL]	–	30 nM	10 nM	–	–	>3333.3	> 100000 nM	Not Active	inhibition [19]: Active
Cc1cn([C@H]2C[C@H](N=[N+]=[N-])[C@@H](CO)O2)c(=O)n(CCNc2ccnc3cc(Cl)ccc23)c1=O	7150 nM	460 nM	650 nM	>153.8	>14	>217.4	> 100000 nM	–	–
Cc1cn([C@H]2C[C@H](NC(=O)CC3CCC4(CC3)OOC3(OO4)C4CC5CC(C4)CC3C5)[C@@H](CO)O2)c(=O)[nH]c1=O (stereo partly drawn)	–	220 nM	100 nM	233.8	–	106.3	23400 nM	Not Active	–
OCc1cccc(Nc2ccnc3cc(Cl)ccc23)c1	–	1420 nM	1460 nM	>68.5	–	>70.4	> 100000 nM	Not Active	–
CCN(CC)CCCC(C)Nc1ccnc2cc(Cl)ccc12 (stereo not drawn) [CHLOROQUINE]	12500 nM	–	–	–	–	–	> 100000 nM	–	–
OCCNc1ccnc2cc(Cl)ccc12	–	2200 nM	1720 nM	>58.1	–	>45.5	> 100000 nM	Not Active	–
Cc1nnc(C(=O)NC(C)(C)c2nc(C(=O)NCc3ccc(F)cc3)c(O)c(=O)n2C)o1 [RALTEGRAVIR]	10 nM	–	–	–	>10000	–	> 100000 nM	–	IC50 [2]: Not Active
Cc1cn([C@H]2C[C@H](N=[N+]=[N-])[C@@H](CO)O2)c(=O)n(Cc2cccc(Nc3ccnc4cc(Cl)ccc34)c2)c1=O	1760 nM	160 nM	220 nM	>454.5	>56.8	>625	> 100000 nM	–	–
Cc1cn([C@H]2C[C@H](NC(=O)NCCCCCNc3ccnc4cc(Cl)ccc34)[C@@H](CO[Si](c3ccccc3)(c3ccccc3)C(C)(C)C)O2)c(=O)[nH]c1=O	7920 nM	580 nM	80 nM	451.6	4.6	62.3	36100 nM	–	–
CCOC(=O)C(=O)N[C@H]1C[C@H](n2cc(C)c(=O)[nH]c2=O)O[C@@H]1CO[Si](c1ccccc1)(c1ccccc1)C(C)(C)C	–	11100 nM	12100 nM	5.3	–	5.75	64000 nM	Not Active	–
Cc1cn([C@H]2C[C@H](NC(=O)NCCCCCNc3ccnc4cc(Cl)ccc34)[C@@H](CO)O2)c(=O)[nH]c1=O	–	5180 nM	8020 nM	>12.5	–	>19.3	> 100000 nM	Not Active	–
NCCCCCNc1ccnc2cc(Cl)ccc12	–	130 nM	230 nM	>246.3	–	>435.7	56600 nM	Not Active	–
Cc1cn([C@H]2C[C@H](N=[N+]=[N-])[C@@H](CO)O2)c(=O)[nH]c1=O [ZIDOVUDINE]	40 nM	–	–	–	–	–	> 100000 nM	–	IC50 [2]: Not Active
COc1cc(NC(C)CCCN)c2ncccc2c1 (stereo not drawn)	–	–	–	–	–	–	–	–	inhibition [19]: Active
Cc1cn([C@H]2C[C@H](NC(=O)NCCNc3ccnc4cc(Cl)ccc34)[C@@H](CO)O2)c(=O)[nH]c1=O	–	3530 nM	31600 nM	>3.2	–	>28.3	> 100000 nM	Not Active	–
